Active and inactive are the calls of the source. The rule behind the calls is not given here.
Assays:
Format in all cases: functional
Tobacco mosaic virus [1] = experiment: (§1) Induction of systemic acquired resistance against Tobacco mosaic virus (TMV) in tobacco plants exposed to 2000 ug/mL compound through irrigation based soil treatment followed by 7 days culture under green house conditions assessed as inhibition of viral growth in leaves infected with Tobacco mosaic virus (TMV) measured 72 hr post viral infection by half-leaf juice rubbing method; parameters: scale not given: the % may be the effect or the level left
Method in brief: (§2)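 Tobacco plants received compound by leaf spray or by soil irrigation, with double-distilled water as CK. Newly grown leaves were then rub-inoculated with TMV (5.88×10-2 μg/mL), and plants were kept at 25 °C for 72 h. Lesions on inoculated leaves were counted. Inhibition = (CK−A)/CK×100 from mean lesion numbers versus control.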

Tobacco mosaic virus [2] = experiment: as §1, with “50” for “2000”; parameters: scale not given: the % may be the effect or the level left; method in brief: as §2
Tobacco mosaic virus [3] = experiment: as §1, with “100” for “2000”; parameters: scale not given: the % may be the effect or the level left; method in brief: as §2
Tobacco mosaic virus [4] = experiment: as §1, with “500” for “2000”; parameters: scale not given: the % may be the effect or the level left; method in brief: as §2
Tobacco mosaic virus [5] = experiment: as §1, with “1000” for “2000”; parameters: scale not given: the % may be the effect or the level left; method in brief: as §2
Tobacco mosaic virus [6] = experiment: as §1, with “leaf spray” for “irrigation based soil treatment”; parameters: scale not given: the % may be the effect or the level left; method in brief: as §2
Tobacco mosaic virus [7] = experiment: as §1, with “50” for “2000”, “leaf spray” for “irrigation based soil treatment”; parameters: scale not given: the % may be the effect or the level left; method in brief: as §2
Tobacco mosaic virus [8] = experiment: Antiviral activity against Tobacco mosaic virus (TMV) infected tobacco leaves exposed to 2000 ug/mL for 20 min assessed as inhibition of viral growth measured 72 hr post compound treatment compound by half-leaf juice rubbing method
Method in brief: (§3)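 Half-leaf method on tobacco. A fresh leaf from a plant at the 5-6 leaf age was rub-inoculated with TMV (5.88×10-2 μg/mL) and cut along the main vein. One half was immersed in compound solution and the other in double-distilled water, each for 20 min. Halves were kept at 25 °C and 100% humidity for 72 h, then lesions were counted. Three replicates were run. Inhibition = (CK−A)/CK×100 from mean lesion numbers.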

Tobacco mosaic virus [9] = experiment: Antiviral activity against Tobacco mosaic virus (TMV) infected tobacco leaves exposed to 1000 ug/mL for 20 min assessed as inhibition of viral growth measured 72 hr post compound treatment compound by half-leaf juice rubbing method; method in brief: as §3
Tobacco mosaic virus [10] = experiment: as §1, with “100” for “2000”, “leaf spray” for “irrigation based soil treatment”; parameters: scale not given: the % may be the effect or the level left; method in brief: as §2
Tobacco mosaic virus [11] = experiment: as §1, with “500” for “2000”, “leaf spray” for “irrigation based soil treatment”; parameters: scale not given: the % may be the effect or the level left; method in brief: as §2
Tobacco mosaic virus [12] = experiment: as §1, with “1000” for “2000”, “leaf spray” for “irrigation based soil treatment”; parameters: scale not given: the % may be the effect or the level left; method in brief: as §2
Tobacco mosaic virus [13] = experiment: In vivo antiviral activity against Tobacco mosaic virus (TMV) infected tobacco leaves exposed to 2000 ug/mL for 20 min assessed as inhibition of viral growth measured 72 hr post compound treatment compound by half-leaf juice rubbing method; method in brief: as §3
Tobacco mosaic virus [14] = experiment: In vivo antiviral activity against Tobacco mosaic virus (TMV) infected tobacco leaves exposed to 50 ug/mL for 20 min assessed as inhibition of viral growth measured 72 hr post compound treatment compound by half-leaf juice rubbing method; method in brief: as §3
Tobacco mosaic virus [15] = experiment: In vivo antiviral activity against Tobacco mosaic virus (TMV) infected tobacco leaves exposed to 1000 ug/mL for 20 min assessed as inhibition of viral growth measured 72 hr post compound treatment compound by half-leaf juice rubbing method; method in brief: as §3
Tobacco mosaic virus [16] = experiment: In vivo antiviral activity against Tobacco mosaic virus (TMV) infected tobacco leaves exposed to 500 ug/mL for 20 min assessed as inhibition of viral growth measured 72 hr post compound treatment compound by half-leaf juice rubbing method; method in brief: as §3
Tobacco mosaic virus [17] = experiment: In vivo antiviral activity against Tobacco mosaic virus (TMV) infected tobacco leaves exposed to 100 ug/mL for 20 min assessed as inhibition of viral growth measured 72 hr post compound treatment compound by half-leaf juice rubbing method; method in brief: as §3
Tobacco mosaic virus [18] = experiment: Antiviral activity against Tobacco mosaic virus (TMV) infected tobacco leaves exposed to 500 ug/mL for 20 min assessed as inhibition of viral growth measured 72 hr post compound treatment compound by half-leaf juice rubbing method; method in brief: as §3
Tobacco mosaic virus [19] = experiment: Antiviral activity against Tobacco mosaic virus (TMV) infected tobacco leaves exposed to 100 ug/mL for 20 min assessed as inhibition of viral growth measured 72 hr post compound treatment compound by half-leaf juice rubbing method; method in brief: as §3
Tobacco mosaic virus [20] = experiment: Antiviral activity against Tobacco mosaic virus (TMV) infected tobacco leaves exposed to 50 ug/mL for 20 min assessed as inhibition of viral growth measured 72 hr post compound treatment compound by half-leaf juice rubbing method; method in brief: as §3
Cytospora mali = experiment: Antifungal activity against Valsa mali assessed as growth inhibition at 50 ug/mL measured after 2 days post dose; conditions: 48 h, read-out: GI
Alternaria mali = experiment: Antifungal activity against Alternaria mali assessed as growth inhibition at 50 ug/mL measured after 2 days post dose; conditions: 48 h, read-out: GI
Sclerotinia sclerotiorum = experiment: Antifungal activity against Sclerotinia sclerotiorum assessed as growth inhibition at 50 ug/mL measured after 2 days post dose; conditions: 48 h, read-out: GI
Botrytis cinerea = experiment: Antifungal activity against Botryotinia fuckeliana assessed as growth inhibition at 50 ug/mL measured after 2 days post dose; conditions: 48 h, read-out: GI
Puccinia triticina [21] = experiment: Antifungal activity against Puccinia triticina inoculated on 500 ug/mL compound pre-treated wheat plants with 3 to 5 leaves assessed as growth inhibition
Method in brief: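 Healthy wheat plants at the 3-5 leaf stage were sprayed with compound (500 μg/mL) and then inoculated with spores. Inhibition percentage was calculated against the corresponding spore stack.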

Ceratobasidium cereale = experiment: Antifungal activity against Ceratobasidium cereale assessed as growth inhibition at 50 ug/mL measured after 2 days post dose
[22] = test system: Botryosphaeria berengeriana; experiment: Antifungal activity against Botryosphaeria berengeriana assessed as growth inhibition at 50 ug/mL measured after 2 days post dose
Phytophthora infestans = experiment: Antifungal activity against Phytophthora infestans assessed as growth inhibition at 50 ug/mL measured after 2 days post dose
Method in brief: (§4)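 Compound stock at 500 μg/mL in DMF, diluted with sterile water in the dish and mixed into potato dextrose agar before setting. A 4 mm diameter fungal plug is placed on the plate and cultured at 24-26 °C. Colony diameter is measured after 2 days.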

Rhizoctonia solani = experiment: Antifungal activity against Rhizoctonia solani assessed as growth inhibition at 50 ug/mL measured after 2 days post dose
Alternaria solani = experiment: Antifungal activity against Alternaria solani assessed as growth inhibition at 50 ug/mL measured after 2 days post dose; conditions: 48 h, read-out: GI
[23] = test system: Fusarium oxysporum f. sp. vasinfectum; experiment: Antifungal activity against Fusarium oxysporum f. sp. vasinfectum assessed as growth inhibition at 50 ug/mL measured after 2 days post dose; conditions: 48 h, read-out: GI
Alternaria kikuchiana = experiment: Antifungal activity against Alternaria kikuchiana assessed as growth inhibition at 50 ug/mL measured after 2 days post dose; conditions: 48 h, read-out: GI
[24] = test system: Colletotrichum gloeosporioides; experiment: Antifungal activity against Glomerella cingulata assessed as growth inhibition at 50 ug/mL measured after 2 days post dose; conditions: 48 h, read-out: GI
Colletotrichum lagenaria = experiment: Antifungal activity against Colletotrichum lagenaria assessed as growth inhibition at 50 ug/mL measured after 2 days post dose; conditions: 48 h, read-out: GI
Ustilaginoidea virens = experiment: Antifungal activity against Villosiclava virens assessed as growth inhibition at 50 ug/mL measured after 2 days post dose; conditions: 48 h, read-out: GI
Fusarium graminearum = experiment: Antifungal activity against Fusarium graminearum assessed as growth inhibition at 50 ug/mL measured after 2 days post dose; conditions: 48 h, read-out: GI; method in brief: as §4
Phomopsis asparagi = experiment: Antifungal activity against Phomopsis asparagi assessed as growth inhibition at 50 ug/mL measured after 2 days post dose; conditions: 48 h, read-out: GI
Mycosphaerella arachidis = experiment: Antifungal activity against Mycosphaerella arachidis assessed as growth inhibition at 50 ug/mL measured after 2 days post dose; conditions: 48 h, read-out: GI
Fusarium oxysporum = experiment: Antifungal activity against Fusarium oxysporum assessed as growth inhibition at 50 ug/mL measured after 2 days post dose; conditions: 48 h, read-out: GI
Fusarium fujikuroi = experiment: Antifungal activity against Fusarium fujikuroi assessed as growth inhibition at 50 ug/mL measured after 2 days post dose; conditions: 48 h, read-out: GI
Tobacco mosaic virus [25] = experiment: as §1, with “10” for “2000”; parameters: scale not given: the % may be the effect or the level left
Method in brief: (§5)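 Tobacco plants receive compound either as leaf spray or as soil irrigation. Newly grown leaves are then rubbed with TMV (5.88 × 10-2 μg/mL). Plants are held 72 h at 25 °C and viral lesions are counted. Inhibition ratio = (CK − A)/CK × 100, from mean lesion numbers versus control. Water is CK; tiadinil and BTH are positive controls.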

Tobacco mosaic virus [26] = experiment: as §1, with “10” for “2000”, “leaf spray” for “irrigation based soil treatment”; parameters: scale not given: the % may be the effect or the level left; method in brief: as §5
Tobacco mosaic virus [27] = experiment: In vivo antiviral activity against Tobacco mosaic virus (TMV) infected tobacco leaves exposed to 10 ug/mL for 20 min assessed as inhibition of viral growth measured 72 hr post compound treatment compound by half-leaf juice rubbing method
Tobacco mosaic virus [28] = experiment: Antiviral activity against Tobacco mosaic virus (TMV) infected tobacco leaves exposed to 10 ug/mL for 20 min assessed as inhibition of viral growth measured 72 hr post compound treatment compound by half-leaf juice rubbing method
Method in brief: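 Direct (in vitro) anti-TMV test by half-leaf method. A tobacco leaf at 5-6 leaf age is rubbed with TMV (5.88 × 10-2 μg/mL) and cut along the main vein. One half is immersed in compound and the other in double-distilled water for 20 min. Halves are kept 72 h at 25 °C and 100% humidity, then lesions are counted. Inhibition is derived from mean lesion numbers on the two halves. Triplicates; DHT is the positive control.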

Puccinia triticina [29] = experiment: Antifungal activity against Puccinia triticina inoculated on 100 ug/mL compound pre-treated wheat plants with 3 to 5 leaves assessed as growth inhibition

| Compound | Activity (Tobacco mosaic virus [1]) [%] | Activity (Tobacco mosaic virus [2]) [%] | Activity (Tobacco mosaic virus [3]) [%] | Activity (Tobacco mosaic virus [4]) [%] | Activity (Tobacco mosaic virus [5]) [%] | Activity (Tobacco mosaic virus [6]) [%] | Activity (Tobacco mosaic virus [7]) [%] | growth inhibition (GI) (Tobacco mosaic virus [8]) [%] | growth inhibition (GI) (Tobacco mosaic virus [9]) [%] | Activity (Tobacco mosaic virus [10]) [%] | Activity (Tobacco mosaic virus [11]) [%] | Activity (Tobacco mosaic virus [12]) [%] | growth inhibition (GI) (Tobacco mosaic virus [14]) [%] | growth inhibition (GI) (Tobacco mosaic virus [15]) [%] | growth inhibition (GI) (Tobacco mosaic virus [16]) [%] | growth inhibition (GI) (Tobacco mosaic virus [17]) [%] | growth inhibition (GI) (Tobacco mosaic virus [18]) [%] | growth inhibition (GI) (Tobacco mosaic virus [19]) [%] | growth inhibition (GI) (Tobacco mosaic virus [20]) [%] | growth inhibition (GI) (Puccinia triticina [21]) [%] | further results |
| --- | --- | --- | --- | --- | --- | --- | --- | --- | --- | --- | --- | --- | --- | --- | --- | --- | --- | --- | --- | --- | --- |
| CC(N)CC(=O)O (stereo not drawn) | 80 | 46 | 54 | 72 | 80 | 65 | 0 | 5 | 0 | 30 | 50 | 55 | 0 | 10 | 5 | 9 | 7 | 4 | 0 | – | growth inhibition (GI) (Tobacco mosaic virus [13]): 8% |
| Cc1ccc(NC(=O)c2snnc2C)cc1Cl [TIADINIL] | – | – | – | – | – | – | 63 | – | – | – | 40 | – | – | – | 0 | – | 0 | – | – | 40 | inhibition of growth at 50 µg/mL (Cytospora mali): 3.6%; inhibition of growth at 50 µg/mL (Alternaria mali): 32.1%; inhibition of growth at 50 µg/mL (Sclerotinia sclerotiorum): 34.4%; inhibition of growth at 50 µg/mL (Botrytis cinerea): 23.9%; growth inhibition (GI) (Ceratobasidium cereale): inactive; growth inhibition (GI) [22]: inactive; growth inhibition (GI) (Phytophthora infestans): inactive; growth inhibition (GI) (Rhizoctonia solani): inactive; inhibition of growth at 50 µg/mL (Alternaria solani): 0%; inhibition of growth at 50 µg/mL [23]: 5.3%; inhibition of growth at 50 µg/mL (Alternaria kikuchiana): 0%; inhibition of growth at 50 µg/mL [24]: 51.6%; inhibition of growth at 50 µg/mL (Colletotrichum lagenaria): 22.8%; inhibition of growth at 50 µg/mL (Ustilaginoidea virens): 12%; inhibition of growth at 50 µg/mL (Fusarium graminearum): 25%; inhibition of growth at 50 µg/mL (Phomopsis asparagi): 60%; inhibition of growth at 50 µg/mL (Mycosphaerella arachidis): 13.6%; inhibition of growth at 50 µg/mL (Fusarium oxysporum): 12.5%; inhibition of growth at 50 µg/mL (Fusarium fujikuroi): 0% |
| O=C1NCNC(=O)N1 | – | – | – | 8 | – | – | – | – | – | – | 5 | – | – | – | 42 | – | 49 | – | – | – | – |
| CSC(=O)c1cccc2nnsc12 [ACIBENZOLAR-S-METHYL] | – | 92 | 96 | 95 | 98 | – | 92 | – | 8 | 95 | 95 | 97 | 15 | – | 8 | 10 | 4 | 2 | 0 | 0 | Activity (Tobacco mosaic virus [25]): 63%; Activity (Tobacco mosaic virus [26]): 50%; growth inhibition (GI) (Tobacco mosaic virus [27]): 6%; growth inhibition (GI) (Tobacco mosaic virus [28]): 0% |
| O=C(O)c1cccc2nnsc12 [1,2,3-benzothia-diazole-7-carboxylic acid] | 2 | 10 | 0 | 5 | 8 | 12 | 3 | 8 | 6 | 0 | 5 | 8 | 0 | 18 | 5 | 8 | 3 | 5 | 7 | – | – |
| N#Cc1c(Cl)c(Cl)c(Cl)c(C#N)c1Cl [CHLOROTHALONIL] | – | – | – | – | – | – | – | – | – | – | – | – | – | – | – | – | – | – | – | – | growth inhibition (GI) (Puccinia triticina [29]): 100% |
